RGS4 inh – RGS4 inhibitors, primary screen, cell-based, HEK293 M3R inducible RGS4, calcium flux. Fluo-4 calcium flux; active compounds read high; triggered by carbachol at its EC20. B-score at 10 µM. Regulator of G-protein signaling 4 (Homo sapiens), P49798. actives 0.45% (n = 310,000);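 active = B-score, a plate-corrected calcium signal, over three deviations above library mean, with baseline fluorescence within five deviations of library mean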;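 note: RGS4 expression induced by doxycycline in cells with stable M3 receptor; B-score is computed from the integrated fluorescence ratio over baseline after carbachol; higher B-score means a larger calcium signal and so more RGS4 inhibition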
Target sequence (P49798 whole entry, looked up): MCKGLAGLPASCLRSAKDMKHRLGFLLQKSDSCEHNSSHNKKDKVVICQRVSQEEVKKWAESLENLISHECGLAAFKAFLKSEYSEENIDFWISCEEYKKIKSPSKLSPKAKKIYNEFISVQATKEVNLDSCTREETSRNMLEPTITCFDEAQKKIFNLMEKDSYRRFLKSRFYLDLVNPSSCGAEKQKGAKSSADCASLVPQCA
MrgX1 PAM – positive allosteric modulators of MrgX1, primary screen, HEK293 cells, Fluo-4 calcium flux. Mas-related G-protein coupled receptor member X1 (Homo sapiens), Q96LB2. FDSS; active compounds read high. B-score at 10 µM. actives 0.63% (n = 310,000). AID 588675, 2011;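 active = plate-corrected calcium response at least 3 library SD above typical, normal starting fluorescence, not activating the receptor alone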;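 note: compound read alongside a low EC10 to EC30 dose of BAM8-22 agonist; peak minus trough fluorescence over baseline measured at the second addition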
Target sequence (Q96LB2 whole entry, looked up): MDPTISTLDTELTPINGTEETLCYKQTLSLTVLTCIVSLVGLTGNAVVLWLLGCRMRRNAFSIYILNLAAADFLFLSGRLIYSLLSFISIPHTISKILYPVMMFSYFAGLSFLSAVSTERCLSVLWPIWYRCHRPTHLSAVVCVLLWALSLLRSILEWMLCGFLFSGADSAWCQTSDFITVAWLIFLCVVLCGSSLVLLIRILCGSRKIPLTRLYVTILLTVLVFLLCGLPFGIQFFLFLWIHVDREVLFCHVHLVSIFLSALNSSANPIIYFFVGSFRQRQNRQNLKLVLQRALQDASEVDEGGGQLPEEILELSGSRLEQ
MrgX1 antagonist – antagonists of human MrgX1 receptor, primary screen, HEK293 cells, Fluo-4 calcium flux. Mas-related G-protein coupled receptor member X1 (Homo sapiens), Q96LB2. BAM8-22 antagonism; active compounds read low. actives 1.3% (n = 310,000). B-score at 10 µM. AID 588676, 2011;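 active = calcium-response B-score plate-corrected more than 3 library SD below zero, starting fluorescence within 5 deviations, no agonist response on first addition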;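 note: peak minus trough fluorescence over baseline after final BAM8-22 challenge near maximal dose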
MrgX1 ag – agonists of human MrgX1 receptor, primary screen, HEK293 cells, Fluo-4 calcium flux | Mas-related G-protein coupled receptor member X1 (Homo sapiens), Q96LB2 | Fluo-4 calcium fluorescence, agonist mode; active compounds read high | B-score at 10 µM | actives 0.44% (n = 310,000) | AID 588627, 2011;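 active = calcium response B-score plate-corrected fluorescence ratio at least 3 library SD, with starting fluorescence B-score inside 5 SD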
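Assay system: stable human MrgX1 HEK293 cell line. Quantity: 15,000 cells per well. Schedule: cells plated overnight, dye loaded 0.5 h 37 °C, 0.5 h room temperature. Detection: Fluo-4 NW calcium-flux fluorescence, kinetic read. Read-out basis: peak-minus-minimum fluorescence over baseline, converted to B scores. Control set: positive and negative control wells on each plate.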
RGS4 act – RGS4 potentiators or activators, primary screen, cell-based, HEK293 M3R inducible RGS4, calcium flux; actives 0.92% (n = 310,000); carbachol calcium flux Fluo4; active compounds read low; B-score at 10 µM;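 active = B-score of the integrated calcium signal more than 4 SD below the library mean, with starting fluorescence not abnormally high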;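 note: negative B-score means reduced calcium response which marks RGS4 activation or potentiation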
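Detection: kinetic calcium fluorescence imaging with Fluo4-AM dye, 2 µM / Material: HEK293 cells with stable M3R and inducible RGS4 / Schedule: recording 10 s baseline at 1 Hz, 100 s post-agonist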
MrgX1 antag conf – MrgX1 receptor antagonists, duplicate retest, confirmation, HEK293 cells, Fluo-4 calcium flux | shares compounds with MrgX1 antagonist | BAM8-22 calcium flux; active compounds read low | remaining BAM8-22 calcium response % of control (active compounds read low), % at 10 µM | actives 19% (n = 2,300) | AID 602420, 2012;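 active = remaining agonist calcium response no higher than 100% minus 3 SD of agonist-only control wells, with starting fluorescence near control levels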;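 note: agonist BAM8-22 given at a near maximal EC90 to ECmax level; peak minus minimum fluorescence divided by baseline after agonist addition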
HEK293 Ca flux – nonspecific calcium signal in parental HEK293, confirmation, counter-screen for MrgX1 antagonist project, parental HEK293 cells, Fluo-4 calcium flux | AID 624111, 2012 | shares compounds with MrgX1 antagonist | Fluo-4 calcium fluorescence, FDSS | actives 2% (n = 4,000) | fluorescence ratio F(max-min)/F0 at 10 µM;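 active = duplicate-averaged calcium fluorescence ratio at least three times the standard deviation of buffer wells, a nonspecific response in parental cells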
HEK293 Ca counter – calcium response in parental HEK293 cells, primary screen, counter-screen for MrgX1 allosteric activator project, cell-based, Fluo-4 calcium flux, duplicate; fluorescence ratio F(max-min)/F0 at 10 µM; Fluo-4 fluorescence ratio; active compounds read high; actives 0.4% (n = 4,000); AID 624114, 2012; shares compounds with MrgX1 antagonist;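 active = calcium fluorescence ratio, averaged over duplicates, at least 3 SD of the buffer-well ratio, meaning a nonspecific response in receptor-free cells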;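 note: untransfected parental HEK293 lacking MrgX1 used as counterscreen for MrgX1 allosteric activators; fluorescence change taken during the second addition on a kinetic imager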
HEK293 Ca cntr2 – calcium response in parental HEK293 cells, primary screen, counter-screen for MrgX1 agonist project, cell-based, Fluo-4 calcium flux, duplicate, agonist mode. shares compounds with MrgX1 antagonist. Fluo-4 calcium fluorescence (FDSS); active compounds read high. fluorescence ratio F(max-min)/F0 at 10 µM. actives 8.7% (n = 4,000). AID 624115, 2012;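 active = calcium fluorescence ratio at least three times the spread of buffer wells, meaning a non-specific response in parental cells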
Active calls of the source: *; i = inactive; nt = not tested or not shown. A selection: hits, their analogues and other compounds. The true share with any hit is near 3.5%.

SMILES | RGS4 inh | MrgX1 PAM | MrgX1 antagonist | MrgX1 ag | RGS4 act | MrgX1 antag conf | HEK293 Ca flux | HEK293 Ca counter | HEK293 Ca cntr2
Cc1oc2c(cc(NS(=O)(=O)c3ccc(F)cc3)c3ccccc32)c1C(=O)O | i | i | i | i | i | nt | nt | nt | nt
OCC[C@@H]1C[C@@H](O)[C@H](O)[C@@]2(CCCCO2)O1 | i | i | i | i | i | nt | nt | nt | nt
COc1ccc(C)cc1-n1nnnc1SCC(=O)Nc1cccnc1Cl | i | i | -5.9* | i | i | i | i | i | i
O=C(O)Cn1nnnc1-c1ccc(F)cc1 | i | i | -5.6* | i | i | i | i | i | i
Cc1ccccc1-n1c(=O)cc(N2CCCCCC2)[nH]c1=O | i | i | -6* | i | i | i | i | i | i
COc1cccc(NC(=O)CNC(=O)c2ccc(C)cc2)c1 | i | i | -9.1* | i | i | i | i | i | i
Cc1cc(N=Nc2ccccc2C(=O)O)c(C)c(C)c1O | i | i | -6.9* | i | i | i | i | i | i
CCCSc1nnc(NC(=O)Nc2ccc(F)cc2)s1 | i | i | -5.6* | i | i | 71%* | i | i | i
O=C(C[n+]1ccccc1)N/N=C/c1cc(Br)ccc1O | i | i | i | i | i | nt | nt | nt | nt
CC(C)c1ccc(NC(=O)C2C3C=CC4(O3)C2C(=O)N(CCCN2CCOCC2)C4C(=O)NC2CCCCC2)cc1 (centres undefined) | i | i | i | i | i | nt | nt | nt | nt
COC(=O)c1ccc(NC(=O)CN2CCN(c3ccccc3)CC2)cc1 | i | i | -6.7* | i | i | i | i | i | i
Cc1cc(/C=C2\C(=N)N3N=C(CC(=O)N4CCOCC4)SC3=NC2=O)c(C)n1Cc1ccccc1 | i | i | i | i | i | nt | nt | nt | nt
COc1ccc(CCN2C(=O)CC(C(N)=O)SC2=Nc2ccc(F)cc2)cc1OC (centres undefined) | i | i | i | i | i | nt | nt | nt | nt
CCNc1nc2c(c(=O)[nH]c(=O)n2C)n1CC(C)C | i | i | -4.6* | i | i | i | i | i | i
COc1ccc2ccccc2c1/C=N\NC(=O)c1cccnc1 | i | i | i | i | i | nt | nt | nt | nt
CC(OC(=O)c1ccncc1)C(=O)NC1CCCC1 (centres undefined) | i | i | -10* | i | i | i | i | i | i
CCOc1ccc(S(=O)(=O)NCc2cccnc2)cc1C(C)C | i | i | i | i | i | nt | nt | nt | nt
CC(C)(CO)CNC(=O)c1ccc(OC2CCN(C(=O)C3CC3)CC2)cc1 | i | i | i | i | i | nt | nt | nt | nt
CCc1ccccc1Oc1coc2cc(O)ccc2c1=O | i | i | i | i | i | nt | nt | nt | nt
S=C(NCCc1ccccn1)Nc1cc(Cl)cc(Cl)c1 | i | i | -4.5* | i | i | 81%* | i | i | i
Cc1cccc(CNC(=O)Cn2ccc3cc(S(=O)(=O)N4CCCCCC4)ccc32)c1 | i | i | i | i | i | nt | nt | nt | nt
Cc1cccc2sc(NC(=O)c3ccc(Cl)s3)nc12 | i | i | -7.1* | i | i | i | i | i | i
O=C(CSc1nc2scc(-c3ccccc3)c2c(=O)[nH]1)N1CCOCC1 | i | i | -9.1* | i | i | i | i | i | i
COc1ccc(NC(=S)N(CCO)Cc2cc3c(C)cc(C)cc3[nH]c2=O)cc1 | i | i | i | i | i | nt | nt | nt | nt
O=S1(=O)CC(O)C(Nc2ccccc2Cl)C1 (centres undefined) | i | i | -7.9* | i | i | i | i | i | i
SMILES | RGS4 inh | MrgX1 PAM | MrgX1 antagonist | MrgX1 ag | RGS4 act | MrgX1 antag conf | HEK293 Ca flux | HEK293 Ca counter | HEK293 Ca cntr2
Cn1c(=O)c2c(nc(NCC3CCCC(CN)C3)n2Cc2ccc(Cl)cc2Cl)n(C)c1=O (centres undefined) | i | i | i | i | i | nt | nt | nt | nt
COCc1cc(=O)[nH]c(=S)[nH]1 | i | i | -7.1* | i | i | i | i | i | i
CCOC(=O)C1CCN(S(=O)(=O)c2ccc3[nH]c(=O)ccc3c2)CC1 | i | i | -4.7* | i | i | i | i | i | i
COc1cc(S(=O)(=O)N(C)C2CCCCC2)c(C)cc1C | i | nt | nt | nt | i | nt | nt | nt | nt
O=C(Nc1ccc(OCc2ccccc2)cc1)c1ccccc1 | i | i | -9* | i | i | i | i | i | i
CNCCCOc1cccc(OC(C)C)c1 | i | i | -7.3* | i | i | i | i | i | i
Cn1c(SCC(=O)N=Nc2c(O)[nH]c3ccccc23)nc2ccccc21 | i | i | i | i | i | nt | nt | nt | nt
Cc1cc(Oc2ncccc2[N+](=O)[O-])c2cc(Cl)ccc2n1 | i | i | i | i | i | nt | nt | nt | nt
CSC1=NCCN1C(=O)c1c(-c2ccccc2Cl)noc1C | i | i | -6.9* | i | i | i | i | i | i
O=C(O)CCNC(=O)C12CC3CC(CC(C3)C1)C2 | i | i | -8.1* | i | i | i | i | i | i
CC1Oc2ccccc2C(=O)N(CC(=O)c2ccc3c(c2)OCCO3)C1=O (centres undefined) | i | i | i | i | i | nt | nt | nt | nt

Source: PubChem
